Drawing on PubChem BioAssay AID493235 (Broad Institute, 2011), this text covers AC500 and activation for 80 compounds.

Values joined by “and” are separate entries in the source; they are usually repeats but may differ in a detail not shown here. Equal values may be shown once. Results filed as inconclusive are left out. Active and inactive are the calls of the source.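 Rule for the calls: active = fitted dose curve passes 500% activation at or below the top valid tested dose; inconclusive = no clear call, values can overlap the other calls; inactive = the rest, opposite-direction activity included.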

The first test deals with U2OS HRE-luciferase reporter, luminescence. Description: activation of hypoxia-responsive element reporter – cell-based, U2OS, luminescence, dry powder, set 7, dose response (AID 493235).
Details: not given
A digest of the protocol:
(§1)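 assay system = human U2OS osteosarcoma cells stably expressing 3×HRE-driven luciferase reporter | technique = Steady-Glo luminescence | timing = 24 h pre-culture, 24 h compound treatment, 37 °C | compound dosing = 8 concentrations, 3-fold steps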
With `CC(C)(C)c1ccc(CNc2nc(-c3ccccn3)nnc2-c2ccccc2)cc1`, the AC500 was 1.33 µM.

As to `C[C@@H](Nc1nc(-c2ccccn2)nnc1-c1ccccc1)c1ccccc1`, the AC500 is 3.92 µM.

`C[C@H](Nc1nc(-c2ccccn2)nnc1-c1ccccc1)C1CCCCC1`: the AC500 is 2.99 µM.

On to `c1ccc(-c2nnc(Nc3nc(-c4ccccn4)nnc3-c3ccccc3)s2)cc1`, for which the AC500 was 2.99 µM.

On to `c1ccc(CCNc2nc(-c3ccccn3)nnc2-c2ccccc2)cc1`, for which the AC500 is 2.81 µM.

Regarding `O=C(NCCN1CCOCC1)c1cc(-c2ccccc2)on1`, the AC500 was 14.2 µM.

For `c1ccc(-c2csc(Nc3nc(-c4ccccn4)nnc3-c3ccccc3)n2)cc1`, the AC500 is 2.01 µM.

`OCCCNc1nc(-c2ccccn2)nnc1-c1ccccc1`: the AC500 is 16.8 µM.

As to `Cc1cccc(CNc2nc(-c3ccccn3)nnc2-c2ccccc2)c1`, the AC500 was 4.08 µM.

On to `c1ccc(-c2nnc(-c3ccccn3)nc2N2CCN(c3ccncc3)CC2)cc1`, for which the AC500 is 9.6 µM.

Regarding `c1ccc(-c2nnc(-c3ccccn3)nc2NCCN2CCOCC2)cc1`, the AC500 was 9.37 µM.

Regarding `c1ccc(-c2nnc(-c3ccccn3)nc2N2CCC(N3CCOCC3)CC2)cc1`, the AC500 was 4.84 µM.

Turning to `C[C@@H](Nc1nc(-c2ccccn2)nnc1-c1ccccc1)C1CCCCC1`, the AC500 was 4.02 µM.

Take `OCC1CCN(c2nc(-c3ccccn3)nnc2-c2ccccc2)CC1`: the AC500 is 21.7 µM.

For `Oc1ccc(CN2CCC(Cc3ccccc3)CC2)c2cccnc12`, the AC500 was 20.1 µM.

For the compound `O=C(NCCCn1ccnc1)c1cc(-c2ccccc2)on1`, the AC500 was 5.75 µM.

As to `Cc1ccc(CNc2nc(-c3ccccn3)nnc2-c2ccccc2)cc1`, the AC500 is 4.35 µM.

Consider `CC(C)(C)CCNc1nc(-c2ccccn2)nnc1-c1ccccc1`, for which the AC500 was 2.2 µM and 1.47 µM.

Regarding `CC(C)(C)CCNC(=O)c1cc(-c2ccccc2)on1`, the AC500 was 35.8 µM.

Consider `Clc1cccc(CNc2nc(-c3ccccn3)nnc2-c2ccccc2)c1`, for which the AC500 is 1.84 µM.

For `c1ccc(-c2nnc(-c3ccccn3)nc2N2CCC(C3CCCCC3)C2)cc1` (stereo unspecified), the AC500 is 4.37 µM.

Take `Cn1c(-c2ccccc2)cnc1Nc1nc(-c2ccccn2)nnc1-c1ccccc1`: the AC500 is 9.16 µM.

Take `Cc1cccc(Nc2nc(-c3ccccn3)nnc2-c2ccccc2)n1`: the AC500 is 10.7 µM.

As to `c1ccc(-c2cnc(Nc3nc(-c4ccccn4)nnc3-c3ccccc3)s2)cc1`, the AC500 is 6.49 µM.

For `c1ccc(-c2nnc(-c3ccccn3)nc2NCC2CCCCC2)cc1`, the AC500 was 2.17 µM.

On to `Oc1ccc(CNC2Cc3ccccc3C2)c2cccnc12`, for which the AC500 is 28.6 µM.

With `CN(C)c1nc(-c2ccccn2)nnc1-c1ccccc1`, the AC500 was 14.2 µM.

`CCCCNC(=O)c1cc(-c2ccccc2)on1`: the AC500 was 9.47 µM.

Regarding `c1ccc(-c2nnc(-c3ccccn3)nc2NCCCN2CCOCC2)cc1`, the AC500 was 10.2 µM.

In the case of `Oc1ccc(CN2CCC3CCCCC3C2)c2cccnc12` (stereo unspecified), the AC500 was 11.1 µM.

Take `c1ccc(-c2nnc(-c3ccccn3)nc2NCCc2ccccn2)cc1`: the AC500 is 10.3 µM.

In the case of `c1ccc(-c2nnc(-c3ccccn3)nc2Nc2cnc3ccccc3n2)cc1`, the AC500 was 6.2 µM.

Turning to `c1ccc(-c2cccc(CNc3nc(-c4ccccn4)nnc3-c3ccccc3)c2)cc1`, the AC500 was 3.39 µM.

As to `Oc1ccc(CN2CCc3ccccc3C2)c2cccnc12`, the AC500 is 3.21 µM.

In the case of `CN1CCN(c2nc(-c3ccccn3)nnc2-c2ccccc2)CC1`, the AC500 is 12.1 µM.

As for `COc1ccccc1N1CCN(Cc2ccc(O)c3ncccc23)CC1`, the AC500 was 26.5 µM.

With `c1ccc(-c2nnc(-c3ccccn3)nc2NCC2CC2)cc1`, the AC500 was 8.75 µM.

On to `c1ccc(-c2nnc(-c3ccccn3)nc2N2CCC(c3ccccc3)C2)cc1` (stereo unspecified), for which the AC500 was 1.72 µM.

Turning to `c1ccc(-c2nnc(-c3ccccn3)nc2NCc2cccnc2)cc1`, the AC500 is 15.3 µM.

Take `O=C(NCC1CC1)c1cc(-c2ccccc2)on1`: the AC500 was 10 µM.

Turning to `Cc1ccccc1CNc1nc(-c2ccccn2)nnc1-c1ccccc1`, the AC500 is 2.82 µM.

Turning to `C=CCNc1nc(-c2ccccn2)nnc1-c1ccccc1`, the AC500 is 9.45 µM.

Turning to `O=C(NCCCCO)c1cc(-c2ccccc2)on1`, the AC500 is 2.82 µM.

Consider `c1ccc(-c2ccc(CNc3nc(-c4ccccn4)nnc3-c3ccccc3)cc2)cc1`, for which the AC500 was 0.71 µM.

Regarding `O=C(NCCCN1CCOCC1)c1cc(-c2ccccc2)on1`, the AC500 is 11.3 µM.

Turning to `c1ccc(-c2nnc(-c3ccccn3)nc2NCC2CCOCC2)cc1`, the AC500 was 14.2 µM.

With `c1ccc(-c2nnc(-c3ccccn3)nc2NCc2ccccn2)cc1`, the AC500 was 20.5 µM.

For `COc1ccc(CNc2nc(-c3ccccn3)nnc2-c2ccccc2)cc1`, the AC500 was 2.59 µM.

Turning to `c1ccc(-c2nnc(-c3ccccn3)nc2Nc2nc3ccccc3s2)cc1`, the AC500 was 5.89 µM.

Take `Cc1ccc(CNc2nc(-c3ccccn3)nnc2-c2ccccc2)cc1C`: the AC500 is 1.31 µM.

For `CC(Nc1nc(-c2ccccn2)nnc1-c1ccccc1)c1ccccc1` (stereo unspecified), the AC500 is 2.97 µM.

On to `Cc1ccc(Nc2nc(-c3ccccn3)nnc2-c2ccccc2)cn1`, for which the AC500 is 11.2 µM.

For the compound `COc1cccc(CNc2nc(-c3ccccn3)nnc2-c2ccccc2)c1`, the AC500 was 2.07 µM.

For `c1ccc(CNc2nc(-c3ccccn3)nnc2-c2ccccc2)cc1`, the AC500 is 5.52 µM.

System in a further test: not listed separately
Described as above. To be noted: U2OS HRE-luciferase reporter, luminescence; at 38 µM (top of the series). An outline of the steps:
as §1
For orientation: A reporter such as luciferase makes a cellular process visible.
For the compound `CC1CN(Cc2ccc(O)c3ncccc23)CC(C)O1` (stereo unspecified), the activation is 95.7% (inactive).

As to `CC(C)(C)OC(=O)N1CCN(Cc2ccc(O)c3ncccc23)CC1`, the activation is 271% (inactive).

On to `Cc1cccc(CNC(=O)c2cc(-c3ccccc3)on2)c1`, for which the activation is 1.59% (inactive).

In the case of `N#CC1(c2ccccc2)CCN(Cc2ccc(O)c3ncccc23)CC1`, the activation was 368% (inactive).

In the case of `O=C(Nc1ncc2ccccc2n1)c1cc(-c2ccccc2)on1`, the activation is 104% (inactive).

Take `O=C(Nc1cn2ccccc2n1)c1cc(-c2ccccc2)on1`: the activation is 31.3% (inactive).

With `O=C(c1cc(-c2ccccc2)on1)N1CCN(c2ccncc2)CC1`, the activation is -14.8% (inactive).

Regarding `O=C(c1cc(-c2ccccc2)on1)N1CCC(N2CCCC2)CC1`, the activation was 5.02% (inactive).

On to `O=C(Nc1nc2ccccc2s1)c1cc(-c2ccccc2)on1`, for which the activation was 4.65% (inactive).

Turning to `Cc1ccc(NC(=O)c2cc(-c3ccccc3)on2)cn1`, the activation was -7.72% (inactive).

On to `Cc1ccccc1CNC(=O)c1cc(-c2ccccc2)on1`, for which the activation was 22.9% (inactive).

As for `Cn1c(-c2ccccc2)cnc1NC(=O)c1cc(-c2ccccc2)on1`, the activation is 9.12% (inactive).

Regarding `Cc1cccc(NC(=O)c2cc(-c3ccccc3)on2)n1`, the activation was 29.2% (inactive).

As to `OCC1CCN(Cc2ccc(O)c3ncccc23)CC1`, the activation was 480% (inactive).

`O=C(NCc1ccccc1)c1cc(-c2ccccc2)on1`: the activation is 50.8% (inactive).

On to `Oc1ccc(CN2CCc3ccccc3C2)c2cccnc12`, for which the activation was 263% (inactive).

On to `CN(C)CCNC(=O)c1cc(-c2ccccc2)on1`, for which the activation is 29.6% (inactive).

With `O=C(Nc1cnc2ccccc2c1)c1cc(-c2ccccc2)on1`, the activation is 28.8% (inactive).

Consider `O=C(Nc1nnc(-c2ccccc2)s1)c1cc(-c2ccccc2)on1`, for which the activation was -7.41% (inactive).

On to `Cn1c(NC(=O)c2cc(-c3ccccc3)on2)nc2ccccc21`, for which the activation is -0.753% (inactive).

As for `O=C(Nc1nc(-c2ccccc2)cs1)c1cc(-c2ccccc2)on1`, the activation was -17.1% (inactive).

For the compound `O=C(NCCCO)c1cc(-c2ccccc2)on1`, the activation was 400% (inactive).

`O=C(NC1CCc2ccccc2C1)c1cc(-c2ccccc2)on1` (stereo unspecified): the activation is 5.28% (inactive).

In the case of `O=C(Nc1ccc2ccccc2n1)c1cc(-c2ccccc2)on1`, the activation was 12.3% (inactive).

Turning to `O=C(Nc1ncc(-c2ccccc2)o1)c1cc(-c2ccccc2)on1`, the activation is 14.8% (inactive).

With `CN1CCN(C(=O)c2cc(-c3ccccc3)on2)CC1`, the activation was 2.48% (inactive).

For `O=C(c1cc(-c2ccccc2)on1)N1CCC(N2CCOCC2)CC1`, the activation was 8.48% (inactive).
